Assay results as given in paper PMC4539048 (Science translational medicine, 2015).
≈ marks a conversion by molar mass, not a printed value.

How the values were obtained:
[1] = 7-day repeat dose toxicity study in mice; assay type: in vivo; conditions: highest dose tested, Day 7
Method in brief: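 Mice received the test compound orally once daily at 25–200 mg/kg/day for 7 days in an exploratory (non-GLP) toxicology study. They were monitored daily for clinical signs, body weight and food consumption, with haematology, clinical chemistry and histopathology. Plasma toxicokinetic parameters, including average concentration over the dosing interval, were derived on day 1 and day 7.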

[2] = system: P. falciparum Dd2 and resistant clones; test: microbe, parasite or virus in culture; assay type: cell-based; conditions: Plasmodium falciparum, DD2|DSM265, read-out: DSM265 Dd2 EC50, Dd2/wt
[3] = system: P. falciparum stage V oocyst; test: Oocyst formation in mosquitoes
P. falciparum 3D7 [4] = test: Blood-stage phenotype and development by microscopy; assay type: cell-based; conditions: 10xEC50, 48 h
Method in brief: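 Giemsa-stained smears were scored by microscopy, at least 200 cells per condition, for stage arrest and morphology. Standard antimalarials served as controls.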

Pharmacokinetics in mice = assay type: in vivo; conditions: female, Swiss outbred, mouse, plasma
Method in brief: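 Single-dose PK in female Swiss outbred mice or male beagle dogs, dosed IV and orally in a range of formulations. Blood was drawn into anticoagulant tubes and plasma separated by centrifugation. Compound was quantified by LC/MS, typically in 2–6 animals per study, with SD given where n>2.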

[5] = target: human ether-a-go-go related gene (hERG) K+ channel (Homo sapiens, UniProt Q12809); test: hERG patch clamp assay; assay type: cell-based
human ether-a-go-go related gene (hERG) K+ channel, sequence (Q12809 whole entry): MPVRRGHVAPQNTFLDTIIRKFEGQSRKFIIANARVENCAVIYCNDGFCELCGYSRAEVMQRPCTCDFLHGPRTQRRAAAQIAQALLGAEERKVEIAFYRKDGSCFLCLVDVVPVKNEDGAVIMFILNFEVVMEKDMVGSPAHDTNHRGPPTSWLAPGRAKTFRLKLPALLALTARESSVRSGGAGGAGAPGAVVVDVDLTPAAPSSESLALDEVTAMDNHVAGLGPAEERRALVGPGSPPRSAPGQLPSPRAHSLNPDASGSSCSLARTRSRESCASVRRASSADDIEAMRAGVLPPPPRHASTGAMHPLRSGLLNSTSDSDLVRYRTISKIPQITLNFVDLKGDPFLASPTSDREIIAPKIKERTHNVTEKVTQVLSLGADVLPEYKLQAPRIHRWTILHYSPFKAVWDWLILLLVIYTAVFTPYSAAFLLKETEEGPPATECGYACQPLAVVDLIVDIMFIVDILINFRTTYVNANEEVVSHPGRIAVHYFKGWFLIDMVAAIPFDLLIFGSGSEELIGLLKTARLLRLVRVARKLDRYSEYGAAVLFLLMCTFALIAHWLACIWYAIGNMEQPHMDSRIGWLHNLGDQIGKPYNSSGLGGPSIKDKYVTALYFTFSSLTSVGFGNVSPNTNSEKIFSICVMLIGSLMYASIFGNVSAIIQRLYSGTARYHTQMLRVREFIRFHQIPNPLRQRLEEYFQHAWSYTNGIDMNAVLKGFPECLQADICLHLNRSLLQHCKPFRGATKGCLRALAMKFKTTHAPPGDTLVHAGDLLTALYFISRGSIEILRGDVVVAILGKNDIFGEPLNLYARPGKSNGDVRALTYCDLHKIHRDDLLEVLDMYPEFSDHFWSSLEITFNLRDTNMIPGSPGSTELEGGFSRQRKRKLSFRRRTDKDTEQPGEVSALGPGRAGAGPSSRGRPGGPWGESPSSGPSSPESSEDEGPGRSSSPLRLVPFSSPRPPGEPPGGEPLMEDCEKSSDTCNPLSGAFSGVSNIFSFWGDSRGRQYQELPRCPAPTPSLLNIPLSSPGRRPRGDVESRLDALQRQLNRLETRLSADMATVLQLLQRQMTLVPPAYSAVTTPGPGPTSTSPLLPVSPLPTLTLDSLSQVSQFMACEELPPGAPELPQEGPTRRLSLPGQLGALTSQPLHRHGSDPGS

P. falciparum 3D7 [6] = test: In vitro P. falciparum 3D7 growth inhibition; assay type: cell-based; conditions: Plasmodium falciparum, 3D7, read-out: P. falciparum 3D7 growth inhibition EC50
Method in brief: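 SYBR-green growth assay on P. falciparum 3D7 and drug-resistant lines, including chloroquine- and pyrimethamine-resistant parasites, cultured in RPMI-1640 with 0.5% Albumax-II. At least triplicate data per concentration. EC50 from the log(inhibitor) vs response variable-slope (four-parameter) fit by nonlinear least squares, reported with 95% confidence intervals of the fit.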

Cc1cc(Nc2ccc(S(F)(F)(F)(F)F)cc2)n2nc(C(C)(F)F)nc2n1 [DSM265, 2-(1,1-difluoroethyl)-5-methyl-[N-[4-(pentafluorosulfanyl)phenyl]1,2,4]triazolo[1,5-a]pyrimidin-7-amine]
average plasma concentration within a dosing interval (Cav) [1]: 11.7 µg/mL | EC50 [2]: 2.2 ng/mL (≈ 5.3 nM) | inhibition at 1 µg/mL ([3]; Plasmodium falciparum, read-out: inhibition of oocyst formation): 38% | inhibition of oocyst formation at unbound concentration ([3]; at 0.001 μg/mL unbound (human plasma fraction unbound)): 38% at 0.001 | blood-stage phenotype after treatment (P. falciparum 3D7 [4]): arrested parasites in the young trophozoite-stage | half-life (Pharmacokinetics in mice): 120 to 240 min | IC50 [5]: 1.59 to 6.98 µM | EC50 (P. falciparum 3D7 [6]): 1.8 ng/mL (≈ 4.33 nM)
